The list is not random: actives were taken first. Their share in the collection is about 2.4%.
Hck-Nef inh = human Hck-Nef kinase inhibition; inhibition, % at 20 µM; 220,000 tested, 0.68% active; P08631; Recombinant Hck-YEEI plus Nef, Z-Lyte FRET kinase assay;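 active means Hck-Nef kinase inhibition above about 50%, limit read from the data; inactive means inhibition below that limit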;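 further: 0% = DMSO with Hck plus Nef and 100% = Hck alone without Nef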
Target sequence (P08631 whole entry, looked up): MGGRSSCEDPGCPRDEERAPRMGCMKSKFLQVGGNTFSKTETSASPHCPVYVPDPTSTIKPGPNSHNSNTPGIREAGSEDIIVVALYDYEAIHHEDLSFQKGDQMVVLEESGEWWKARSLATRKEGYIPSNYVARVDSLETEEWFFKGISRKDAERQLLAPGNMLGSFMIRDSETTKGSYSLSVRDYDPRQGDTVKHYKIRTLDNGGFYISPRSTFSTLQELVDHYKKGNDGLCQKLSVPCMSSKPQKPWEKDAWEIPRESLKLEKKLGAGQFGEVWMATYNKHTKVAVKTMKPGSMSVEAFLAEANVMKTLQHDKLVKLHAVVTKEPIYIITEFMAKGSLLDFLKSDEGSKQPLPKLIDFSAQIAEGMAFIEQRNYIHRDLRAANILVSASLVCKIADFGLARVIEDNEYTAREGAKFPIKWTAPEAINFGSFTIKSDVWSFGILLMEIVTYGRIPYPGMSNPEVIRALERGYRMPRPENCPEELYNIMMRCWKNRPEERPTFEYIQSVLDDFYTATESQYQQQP
Dynein transport = dynein cargo transport inhibition; 3617.4 mouse cells, GR-EGFP nuclear translocation imaging; test concentration mostly 20 µM; stimulated with dexamethasone, 1 µM; hits give low values; z-score, hits read low; 220,000 tested, 0.47% active;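 active means plate z-score of nuclear minus cytoplasmic receptor signal below a set negative limit, without overly bright fluorescence or cell loss, cut at about -3.5 in these data, passing the limit was not always enough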;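 further: z-score of nuclear minus cytoplasmic ring GR-EGFP intensity difference per well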
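Buffer or medium: Induction medium lacking tetracycline, stripped serum | Also added: Dexamethasone agonist, 1.0 µM final, for 30 min | Timing: 48 h induction, 1 h compound, 30 min dex at 37 °C | Detection: Formaldehyde fixation, Hoechst nuclear stain, 10x automated fluorescence imaging | Measure: Nuclear versus cytoplasmic GR-EGFP signal, averaged per well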
MDM2 E3 inh = inhibitors of human Mdm2 E3 ubiquitin ligase; 210,000 tested, 0.11% active; cell-based MDM2 ubiquitination luciferase reporter, 2 h; 0 = plate control, 100 = twice control, blank-subtracted; signal enhancement, % at 5 µM;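 active means signal enhancement of 30% or more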;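 further: luminescence tracks abundance of the self-degrading MDM2-luciferase fusion protein; higher signal means inhibition of MDM2 E3 ligase activity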
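Test system: stable mammalian line carrying autodegrading MDM2–luciferase fusion reporter; quantity: 2000 cells in each well; times: 4 h cell settling then 2 h compound exposure, 37 °C; detection: luminescence with SteadyLite reagent, 15 min at room temperature; evaluation: percent signal gain over controls, blank-subtracted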
zVAD death inh = L929 zVAD cell death inhibition | L929 zVAD necroptosis rescue, ATP luminescence, 24 h; with zVAD 60 µM | viability rescue, % at 10 µM | 220,000 tested, 0.38% active | AID 1377;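 active means activation, scaled between plate controls, above about 75%, limit read from the data; inactive means activation under that limit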;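 further: 0% = zVAD with DMSO and 100% = DMSO alone without zVAD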
Autophagy HCS = alters autophagy in cells. AID 463193. MEF GFP-LC3 puncta imaging; test concentration mostly 10 µM. calls only at 10 µM (by protocol). 190,000 tested, 0.98% active;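 active means percentage of spot-positive cells more than 3 SD above its plate mean, without a fluorescence outlier flag or 80% toxicity; inconclusive means no clear call, values can overlap the other calls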;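 further: spot-positive cell cutoff set from DMSO-treated cells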
TNF death inh = blocks TNF-alpha induced death of Jurkat FADD-/- cells; 220,000 tested, 0.068% active; Jurkat FADD-/- TNF necroptosis rescue, ATP luminescence, 24 h; 0 = TNF only, 100 = no-TNF cells; activation (protection from cell death), % at 10 µM;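 active means activation, meaning protection from cell death, of at least 50% relative to plate controls; inactive means activation below 50%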;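 further: necroptosis triggered by 40 ng/mL TNF-alpha added together with compound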
Numbers without * were called inactive; i = inactive; u = inconclusive; x = no result given; + = active, no number.

SMILES	Hck-Nef inh	Dynein transport	MDM2 E3 inh	zVAD death inh	Autophagy HCS	TNF death inh
COc1cc(NC(=O)CSc2nc3c(C)ccc(C)c3cc2C)c(C(=O)O)cc1OC	3	-0.37	-11	0	i	0
Cc1ccc(C)c2[nH]c(=O)c(CN(CC3CCCO3)S(=O)(=O)c3ccc4c(c3)OCCO4)cc12 (configuration not stated)	-1	1.5	-18	-1	+	-4
Cc1cnc(NC(=O)/C=C/c2ccc(Br)o2)s1	36	-0.84	-11	0	x	4
CCOc1ccc2ccccc2c1C(=O)N1CCN(c2ccccc2)CC1	0	-1	-12	2	+	-6
O=C(Nc1ccc(NC(=S)NC(=O)c2cccs2)cc1)c1ccccc1	1	0.1	1	0	i	1
Cc1ccc(N=Cc2cc(Br)cc(Cl)c2O)cc1	-52	2.5	-14	0	i	-5
O=[N+]([O-])c1ccc(N2CCN(S(=O)(=O)c3ccc(Cl)cc3)CC2)cc1NCC1CCCO1 (configuration not stated)	0	-0.087	0	0	+	-5
Cc1cc(NC(=O)C2CCCN2C(=O)Nc2cccc(Cl)c2)ccc1-n1cnnn1 (configuration not stated)	27	1.8	-26	0	i	3
Cc1nn(Cc2ccccc2)c(Cl)c1/C=C/C(=O)OC(C(=O)NC(N)=O)C(C)C (configuration not stated)	12	-0.51	-6	2	i	1
CCOC(=O)N1CCN(C(=O)C2CCCN(Cc3nc(-c4ccc(Cl)cc4)oc3C)C2)CC1 (configuration not stated)	2	-1	-5	0	+	-10
Cc1cc(C)c(C(=O)CN2C(=O)NC3(CCCCCC3)C2=O)cc1C	19	-1.1	-15	5	+	2
CC(=O)c1ccc(NC(=O)c2cnn3c(C(F)F)cc(C4CC4)nc23)cc1	27	-0.24	x	1	i	0
CC(=O)Cc1nsc(Nc2ccc(C)cc2)n1	20	0.17	38*	2	i	9
N#Cc1ccc(-c2ccccc2)nc1SCC(=O)c1cccc(Cl)c1	0	-0.49	-19	0	+	0
CCOc1ccc(Oc2ccc(C(F)(F)F)cc2N)cc1	0	0.099	4	0	i	0
Cc1cccc(OCCN2C(=O)C(=O)c3cc(C)ccc32)c1	36	-0.29	2	0	+	-13
O=C(CN1CCN(c2ccccc2)CC1)N1N=CCC1c1ccccc1 (configuration not stated)	0	0.34	-12	0	i	39
Cc1cc(NCCCn2ccnc2)n2c(nc3ccccc32)c1C#N	64*	0.46	-5	0	i	0
COc1ccc(C(=O)OCC(=O)Nc2ccc([N+](=O)[O-])cc2OC)c(O)c1	28	0.53	-7	1	+	-1
Cc1cc(NC(=O)c2sccc2C)n(-c2nc3ccccc3[nH]2)n1	26	0.09	x	1	i	2
CSc1ccc(CN2CCC(CO)(Cc3ccc(Cl)cc3)CC2)cc1	-12	0.38	-10	2	+	2
CCN(CCNC(=O)Nc1ccc(Cl)cc1)c1ccccc1	0	-0.23	-2	2	+	0
CCOc1ccccc1C(=O)N1CCN(c2cccc(Cl)c2)CC1	3	-0.74	-18	-1	+	-12
Cc1cccn2c(=O)c3cc(C(=O)NCCN4CCOCC4)c(=N)n(CCc4ccccc4)c3nc12	61*	-0.0056	-12	-1	i	4
N#CC1=C(N)N2C(=C(C#N)C1c1ccccc1)Sc1ccccc12 (configuration not stated)	2	-0.41	-8	-1	+	1
Cc1ccc(OCCCCNC2CCCC(C)C2C)c(C)c1 (configuration not stated)	-3	-1.1	-9	3	i	2

Source: PubChem
